Measurements as given in ChEMBL document CHEMBL1154082, “Inhibition of human vascular NADPH oxidase by apocynin derived oligophenols” (Bioorg Med Chem, 2009).
The source made the active and inactive calls. The rule behind the calls is not given here.

Assays:
Homo sapiens [1] = species: Homo sapiens; test: Inhibition of NADPH oxidase in human HUVEC assessed as inhibition of superoxide anion generation by DHE staining confocal microscopy
Summary of the method: (§1)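 HUVEC in phenol red-free DMEM exposed to compound 0–1 mM for 2 h, washed twice in PBS, resuspended in fresh DMEM. NADPH oxidase activated with PMA (1 μM) for 30 min, then DHE (3 μM) for 30 min, then NADPH (100 μM); kept in dark. Oxyethidium red fluorescence imaged by confocal microscopy, qualitative.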

[2] = Inhibition of p47phox/p22phox interaction by ELISA
Homo sapiens [3] = species: Homo sapiens; test: (§2) Inhibition of NADPH oxidase in human HUVEC assessed as inhibition of superoxide anion generation by cytochrome-C reduction assay
Summary of the method: (§3)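 HUVEC (10^5 cells/mL) in phenol red-free DMEM, 10 min at 37°C. LDL (100 μg/mL) activates oxidase. Compound 0–1000 μM with NADPH 100 μM and cytochrome c 250 μM, ±SOD 200 μg/mL, 30 min at room temperature. A550 read. Superoxide taken from the SOD-inhibitable difference using ε 18.7 cm−1mM−1; triplicate.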

[4] = as §2; summary of the method: as §3
Homo sapiens [5] = species: Homo sapiens; test: Inhibition of NADPH oxidase in human HUVEC assessed as inhibition of superoxide anion generation up to 1 mM by DHE staining confocal microscopy; summary of the method: as §1

Activity (Homo sapiens [5])	SMILES	Activity (Homo sapiens [1])	IC50 [2] [µM]	logIC50 [2]	logIC50 (Homo sapiens [3])	IC50 [4] [µM]
–	COC1=CC(C(C)=O)=C/C(=C2\C(=O)C(OC)=C(c3cc(C(C)=O)cc(OC)c3O)C(C(C)=O)=C2O)C1=O	Active	1.6	0.2	-1.51	0.03
inactive	COc1cc(C(C)=O)ccc1O [APOCYNIN]	–	61000	4.78	3.04	1090
